Test results from ChEMBL document CHEMBL2321652, “Design and synthesis of HIV-1 protease inhibitors for a long-acting injectable drug application” (Bioorg Med Chem Lett, 2013).

How the values were obtained:
[1] = test system: Human immunodeficiency virus 1; assay: Selectivity ratio of EC50 for Human immunodeficiency virus 1 3B clinical isolate harboring L10I/K20R/M36I/G48V/ I62V/A71V/V82A/I93L protease mutant to EC50 for wild type Human immunodeficiency virus 1 3B; assay type: functional
[2] = test system: Human immunodeficiency virus 1; assay: Selectivity ratio of EC50 for Human immunodeficiency virus 1 3B clinical isolate harboring L10I/I13V/M46I/I50V/L63P/L76V protease mutant to EC50 for wild type Human immunodeficiency virus 1 3B; assay type: functional
[3] = test system: Human immunodeficiency virus 1; assay: Selectivity ratio of EC50 for Human immunodeficiency virus 1 3B clinical isolate harboring L10I/M46I/I64V/I84V/L90M/I93L protease mutant to EC50 for wild type Human immunodeficiency virus 1 3B; assay type: functional
[4] = test system: Human immunodeficiency virus 1; assay: Antiviral activity against Human immunodeficiency virus 1 3B clinical isolate harboring L10I/K20R/M36I/G48V/ I62V/A71V/V82A/I93L protease mutant infected in human MT4 cells assessed as inhibition of viral replication; assay type: functional, organism-based
Summary of the method: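 Each assay run in quadruplicate. Values are averages of at least two independent experiments, typically three to four. Cytotoxicity (CC50) was measured in parallel in MT4 cells.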

[5] = test system: Human immunodeficiency virus 1; assay: Antiviral activity against Human immunodeficiency virus 1 3B clinical isolate harboring L10I/M46I/I64V/I84V/L90M/I93L protease mutant infected in human MT4 cells assessed as inhibition of viral replication; assay type: functional, organism-based
Summary of the method: (§1)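 Inhibition of replication in MT4 cells infected with protease-mutant HIV-1 clinical isolates, reported as EC50. Each assay run in quadruplicate. Values are averages of at least two independent experiments, typically three to four. Cytotoxicity (CC50) was measured in parallel in MT4 cells.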

[6] = Cytotoxicity against human MT4 cells; assay type: cell-based
[7] = test system: Human immunodeficiency virus 1; assay: Antiviral activity against wild type Human immunodeficiency virus 1 3B infected in human MT4 cells assessed as inhibition of viral replication in presence of 50% human serum
[8] = Drug metabolism in human liver microsomes at 1 uM after 15 mins; assay type: ADME, Microsome; details: read-out: Drug metabolism
Summary of the method: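 Human liver microsome incubation at 37 °C for 15 min with compound at 1 µM; turnover expressed as percent of compound metabolized.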

[9] = Plasma clearance in rat at 2 mg/kg, iv; assay type: ADME, organism-based; design: dose 2 mg/kg, route intravenous
Summary of the method: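 Single intravenous dose of 2 mg/kg in rats. The formulation is typically 1 mg/mL in PEG400/ethanol/saline (70/20/10). Clearance values are averages from two or three animals. High is >3 L/h/kg (>70% liver blood flow) and low is <1.3 L/h/kg (<30%).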

[10] = test system: Human immunodeficiency virus 1; assay: Antiviral activity against wild type Human immunodeficiency virus 1 3B infected in human MT4 cells assessed as inhibition of viral replication; assay type: functional, organism-based
Summary of the method: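 EC50 values are averages of at least two independent experiments (typically three to four), each run in quadruplicate. For the serum-shifted line, the same antiviral assay includes 50% human serum, used as a functional measure of plasma protein binding.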

[11] = test system: Human immunodeficiency virus 1; assay: Antiviral activity against Human immunodeficiency virus 1 3B clinical isolate harboring L10I/I13V/M46I/I50V/L63P/L76V protease mutant infected in human MT4 cells assessed as inhibition of viral replication; assay type: functional, organism-based; summary of the method: as §1

Structure (SMILES) | Ratio EC50 [1] | Ratio EC50 [2] | Ratio EC50 [3] | EC50 [4] | EC50 [5] | CC50 [6] | EC50 [7] | metabolised at 0.25 h, 1 µM [8] | clearance [9] | EC50 [10] | EC50 [11]
CC(C)CN(C[C@@H](O)[C@H](Cc1ccccc1)NC(=O)O[C@H]1CO[C@H]2OCC[C@H]21)S(=O)(=O)c1ccc(N)cc1 | <1 | 8 | 2 | 2.4 nM | 12 nM | > 10000 nM | 17 nM |  |  |  | 
COC(=O)N[C@H](C(=O)N[C@@H](Cc1ccc(-c2ccc(OC)nc2)cc1)[C@@H](O)C[C@@H](Cc1ccccc1F)C(=O)N[C@H]1c2cccc(F)c2OC[C@H]1O)C(C)(C)C |  |  |  |  |  | > 10000 nM | 6.9 nM | 98% | 88.3 mL/min/kg | 2.8 nM | 
COC(=O)N[C@H](C(=O)N[C@@H](Cc1ccc(-c2ccc(OC)nc2)cc1)[C@@H](O)C[C@@H](Cc1ccccc1F)C(=O)N[C@H]1c2cc(F)cc(Cl)c2OC[C@H]1O)C(C)(C)C |  |  |  |  |  | > 10000 nM | 8.4 nM | 8% | 31.7 mL/min/kg | 2.6 nM | 
COC(=O)N[C@H](C(=O)N[C@@H](Cc1ccc(-c2ccc(OC)nc2)cc1)[C@@H](O)C[C@@H](Cc1ccccc1F)C(=O)N[C@H]1c2cc(Cl)cc(F)c2OC[C@H]1O)C(C)(C)C |  |  |  |  |  | > 10000 nM | 16 nM | 23% |  | 4.1 nM | 
COC(=O)N[C@H](C(=O)N[C@@H](Cc1ccc(-c2ccc(OC)nc2)cc1)[C@@H](O)C[C@@H](Cc1ccccc1F)C(=O)N[C@H]1c2cc(C)ccc2OC[C@H]1O)C(C)(C)C |  |  |  |  |  | > 10000 nM | 7.7 nM | 63% | 46.7 mL/min/kg | 0.9 nM | 
COC(=O)N[C@H](C(=O)N[C@@H](Cc1ccc(-c2ccc(OC)nc2)cc1)[C@@H](O)C[C@@H](Cc1ccccc1F)C(=O)N[C@H]1c2cc(C)cc(F)c2OC[C@H]1O)C(C)(C)C |  |  |  |  |  | > 10000 nM | 9.8 nM | 48% | 83.3 mL/min/kg | 2.8 nM | 
COC(=O)N[C@H](C(=O)N[C@@H](Cc1ccc(-c2ccc(OC)nc2)cc1)[C@@H](O)C[C@@H](Cc1ccccc1F)C(=O)N[C@H]1c2cc(F)cc(C)c2OC[C@H]1O)C(C)(C)C | <1 | 2 | 3 | 1.5 nM | 5.4 nM | > 10000 nM | 6.8 nM | 17% | 26.7 mL/min/kg | 1.8 nM | 3.3 nM
COC(=O)N[C@H](C(=O)N[C@@H](Cc1ccc(-c2ccc(OC)nc2)cc1)[C@@H](O)C[C@@H](Cc1ccccc1F)C(=O)N[C@H]1[C@H](C)CC[C@H]1O)C(C)(C)C |  |  |  |  |  | > 10000 nM | 3.3 nM | 99% | 78.3 mL/min/kg | 1.1 nM | 
COC(=O)N[C@H](C(=O)N[C@@H](Cc1ccc(-c2ccc(OC)nc2)cc1)[C@@H](O)C[C@@H](Cc1ccccc1F)C(=O)N[C@H]1CCCC[C@H]1O)C(C)(C)C |  |  |  |  |  | > 10000 nM | 5.9 nM | 99% | 86.7 mL/min/kg | 1.8 nM | 
COC(=O)N[C@H](C(=O)N[C@@H](Cc1ccc(-c2ccc(N(C)C)nc2)cc1)[C@@H](O)C[C@@H](Cc1ccccc1F)C(=O)N[C@H]1[C@H](C)CCC[C@H]1O)C(C)(C)C |  |  |  |  |  | > 10000 nM | 4.9 nM | 99% | 93.3 mL/min/kg | 1.1 nM | 
COC(=O)N[C@H](C(=O)N[C@@H](Cc1ccc(-c2ccc(OC)nc2)cc1)[C@@H](O)C[C@@H](Cc1ccccc1Cl)C(=O)N[C@H]1[C@H](C)CCC[C@H]1O)C(C)(C)C |  |  |  |  |  | > 10000 nM | 7.1 nM | 99% | 70 mL/min/kg | 1.1 nM | 
COC(=O)N[C@H](C(=O)N[C@@H](Cc1ccc(-c2ccc(OC)nc2)cc1)[C@@H](O)C[C@@H](Cc1cccc(OC(F)(F)F)c1)C(=O)N[C@H]1[C@H](C)CCC[C@H]1O)C(C)(C)C |  |  |  |  |  | > 10000 nM | 3.2 nM | 94% | 90 mL/min/kg | 0.9 nM | 
COC(=O)N[C@H](C(=O)N[C@@H](Cc1ccccc1)[C@@H](O)C[C@@H](Cc1ccccc1)C(=O)N[C@H]1c2ccccc2OC[C@H]1O)C(C)(C)C | <1 | <1 | 2 | 7 nM | 19 nM | > 10000 nM | 19 nM | 99% | 66.7 mL/min/kg | 10 nM | 6 nM
COC(=O)N[C@H](C(=O)N[C@@H](Cc1ccc(-c2ccc(OC)nc2)cc1)[C@@H](O)C[C@@H](Cc1ccccc1F)C(=O)N[C@H]1c2ccccc2OC[C@H]1O)C(C)(C)C |  |  |  |  |  | > 10000 nM | 6.6 nM | 72% | 96.7 mL/min/kg | 2.5 nM | 
COC(=O)N[C@H](C(=O)N[C@@H](Cc1ccc(-c2ccc(OC)nc2)cc1)[C@@H](O)C[C@@H](Cc1ccccc1F)C(=O)N[C@H]1c2cc(Cl)ccc2OC[C@H]1O)C(C)(C)C |  |  |  |  |  | > 10000 nM | 14 nM | 23% | 7.83 mL/min/kg | 2.7 nM | 
COC(=O)N[C@H](C(=O)N[C@@H](Cc1ccc(-c2ccc(OC)nc2)cc1)[C@@H](O)C[C@@H](Cc1ccccc1Cl)C(=O)N[C@H]1c2cc(Cl)ccc2OC[C@H]1O)C(C)(C)C |  |  |  |  |  | > 10000 nM | 13 nM | 5% | 23.3 mL/min/kg | 3.9 nM | 
COC(=O)N[C@H](C(=O)N[C@@H](Cc1ccc(-c2ccc(OC)nc2)cc1)[C@@H](O)C[C@@H](Cc1cccc(OC(F)(F)F)c1)C(=O)N[C@H]1c2cc(Cl)ccc2OC[C@H]1O)C(C)(C)C |  |  |  |  |  | > 10000 nM | 24 nM | 0% |  | 4.2 nM | 
COC(=O)N[C@H](C(=O)N[C@@H](Cc1ccc(-c2ccc(OC)nc2)cc1)[C@@H](O)C[C@@H](Cc1ccccc1F)C(=O)N[C@H]1c2cccc(Cl)c2OC[C@H]1O)C(C)(C)C |  |  |  |  |  | > 10000 nM | 5.3 nM | 47% | 65 mL/min/kg | 2.4 nM | 
COC(=O)N[C@H](C(=O)N[C@@H](Cc1ccc(-c2ccc(OC)nc2)cc1)[C@@H](O)C[C@@H](Cc1ccccc1F)C(=O)N[C@H]1c2cc(F)ccc2OC[C@H]1O)C(C)(C)C |  |  |  |  |  | > 10000 nM | 5.8 nM | 48% | 35 mL/min/kg | 1.2 nM | 
COC(=O)N[C@H](C(=O)N[C@@H](Cc1ccccc1)[C@@H](O)CN(Cc1ccc(-c2ccccn2)cc1)NC(=O)[C@@H](NC(=O)OC)C(C)(C)C)C(C)(C)C [ATAZANAVIR] | 9 | <1 | 8 |  | 57 nM | > 10000 nM | 13 nM |  |  | 6.8 nM | 
Cc1cccc(C)c1OCC(=O)N[C@@H](Cc1ccccc1)[C@@H](O)C[C@H](Cc1ccccc1)NC(=O)[C@H](C(C)C)N1CCCNC1=O [LOPINAVIR] |  |  |  |  |  | > 10000 nM |  |  |  | 13 nM | 
